# According to ChEMBL document CHEMBL4011643, “Triaryl Benzimidazoles as a New Class of Antibacterial Agents against Resistant Pathogenic Microorganisms” (J Med Chem, 2017):
# How the values were obtained:
# [1] = tested on: Pseudomonas aeruginosa; assay: Antibacterial activity against Pseudomonas aeruginosa PAO1 after 20 hrs in the presence of PMBN by broth microdilution method; type: functional; conditions: PAO1, 20 h
# Method in brief: (§1)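 Broth microdilution in Tryptic Soy Broth, done in triplicate. Growth was read as OD600 after 20 h. MIC is the lowest drug concentration giving OD600 below 0.1.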
# [2] = tested on: Acinetobacter baumannii; assay: Antibacterial activity against Acinetobacter baumannii AYE after 20 hrs in the presence of Pa-beta-N and magnesium ions by broth microdilution method; type: functional; method in brief: as §1
# [3] = tested on: Acinetobacter baumannii; assay: Antibacterial activity against Acinetobacter baumannii ATCC 17978 after 20 hrs in the presence of PMBN by broth microdilution method; type: functional; conditions: ATCC 17978, 20 h; method in brief: as §1
# [4] = tested on: Pseudomonas aeruginosa; assay: Antibacterial activity against Pseudomonas aeruginosa NCTC 13437 after 20 hrs in the presence of PMBN by broth microdilution method; type: functional; conditions: NCTC 13437, 20 h; method in brief: as §1
# [5] = tested on: Pseudomonas aeruginosa; assay: Antibacterial activity against Pseudomonas aeruginosa NCTC 13437 after 20 hrs by broth microdilution method; type: functional; conditions: NCTC 13437, 20 h; method in brief: as §1
# [6] = Cytotoxicity against human HeLa cells assessed as cell viability at 25 uM after 24 hrs by MTT assay; type: cell-based; conditions: read-out: Activity
# Method in brief: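 HeLa cells, 10000 per well, were grown at 37 °C in 5% CO2 and allowed to settle for 24 h. Compound was then added in triplicate for 24 h of continuous exposure. Viability was read by MTT colorimetry, with absorbance at 570 nm.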
# [7] = tested on: Klebsiella pneumoniae; assay: Antibacterial activity against Klebsiella pneumoniae NCTC 13368 after 20 hrs in the presence of Pa-beta-N and magnesium ions by broth microdilution method; type: functional; conditions: NCTC 13368, 20 h; method in brief: as §1
# [8] = tested on: Enterococcus faecium; assay: Antibacterial activity against vancomycin-resistant Enterococcus faecium NCTC 12204 after 20 hrs by broth microdilution method; type: functional; conditions: NCTC 12204, 20 h
# Method in brief: (§2)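 Broth microdilution in Tryptic Soy Broth; growth read as OD600 after 20 h. MIC taken as the lowest drug concentration giving OD600 below 0.1. Run in triplicate.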
# [9] = tested on: Staphylococcus aureus; assay: Antibacterial activity against methicillin-sensitive Staphylococcus aureus ATCC 9144 after 20 hrs by broth microdilution method; type: functional; conditions: ATCC 9144, 20 h; method in brief: as §1
# [10] = tested on: Pseudomonas aeruginosa; assay: Antibacterial activity against Pseudomonas aeruginosa PAO1 after 20 hrs in the presence of Pa-beta-N and magnesium ions by broth microdilution method; type: functional; conditions: PAO1, 20 h; method in brief: as §1
# [11] = tested on: Pseudomonas aeruginosa; assay: Antibacterial activity against Pseudomonas aeruginosa NCTC 13437 after 20 hrs in the presence of Pa-beta-N and magnesium ions by broth microdilution method; type: functional; conditions: NCTC 13437, 20 h; method in brief: as §1
# [12] = tested on: Enterococcus faecalis; assay: Antibacterial activity against vancomycin-resistant Enterococcus faecalis NCTC 12201 after 20 hrs by broth microdilution method; type: functional; conditions: NCTC 12201, 20 h; method in brief: as §2
# [13] = tested on: Klebsiella pneumoniae; assay: Antibacterial activity against Klebsiella pneumoniae NCTC 13368 after 20 hrs in the presence of PMBN by broth microdilution method; type: functional; conditions: NCTC 13368, 20 h; method in brief: as §1
# [14] = tested on: Staphylococcus aureus; assay: Antibacterial activity against methicillin-resistant Staphylococcus aureus MRSA252 after 20 hrs by broth microdilution method; type: functional; conditions: MRSA252, 20 h; method in brief: as §2
# [15] = tested on: Klebsiella pneumoniae; assay: Antibacterial activity against Klebsiella pneumoniae M6 after 20 hrs in the presence of PMBN by broth microdilution method; type: functional; conditions: M6, 20 h; method in brief: as §1
# [16] = tested on: Acinetobacter baumannii; assay: Antibacterial activity against Acinetobacter baumannii AYE after 20 hrs in the presence of PMBN by broth microdilution method; type: functional; method in brief: as §1
# [17] = tested on: Acinetobacter baumannii; assay: Antibacterial activity against Acinetobacter baumannii ATCC 17978 after 20 hrs in the presence of Pa-beta-N and magnesium ions by broth microdilution method; type: functional; conditions: ATCC 17978, 20 h; method in brief: as §1
# [18] = tested on: Acinetobacter baumannii; assay: Antibacterial activity against Acinetobacter baumannii AYE after 20 hrs by broth microdilution method; type: functional; method in brief: as §1
# [19] = tested on: Enterococcus faecalis; assay: Antibacterial activity against vancomycin-sensitive Enterococcus faecalis NCTC 775 after 20 hrs by broth microdilution method; type: functional; conditions: NCTC 775, 20 h; method in brief: as §1
# [20] = tested on: Klebsiella pneumoniae; assay: Antibacterial activity against Klebsiella pneumoniae NCTC 13368 after 20 hrs by broth microdilution method; type: functional; conditions: NCTC 13368, 20 h; method in brief: as §1
# [21] = tested on: Klebsiella pneumoniae; assay: Antibacterial activity against Klebsiella pneumoniae M6 after 20 hrs in the presence of Pa-beta-N and magnesium ions by broth microdilution method; type: functional; conditions: M6, 20 h; method in brief: as §1
# [22] = tested on: Staphylococcus aureus; assay: Antibacterial activity against methicillin-resistant Staphylococcus aureus EMRSA-15 after 20 hrs by broth microdilution method; type: functional; conditions: EMRSA-15, 20 h; method in brief: as §2
# [23] = tested on: Klebsiella pneumoniae; assay: Antibacterial activity against Klebsiella pneumoniae M6 after 20 hrs by broth microdilution method; type: functional; conditions: M6, 20 h; method in brief: as §1
# [24] = tested on: Acinetobacter baumannii; assay: Antibacterial activity against Acinetobacter baumannii ATCC 17978 after 20 hrs by broth microdilution method; type: functional; conditions: ATCC 17978, 20 h; method in brief: as §1
# [25] = tested on: Pseudomonas aeruginosa; assay: Antibacterial activity against Pseudomonas aeruginosa PAO1 after 20 hrs by broth microdilution method; type: functional; conditions: PAO1, 20 h; method in brief: as §1
compound,measurement,setting,value
Cc1nc2ccc(C(=O)Nc3cccc(-c4ccc(-n5c(C)nc6cc(C(=O)NCCCN7CCN(C)CC7)ccc65)nc4)c3)cc2[nH]1,MIC,[1],> 32 µg/mL
same,MIC,[2],> 32 µg/mL
same,MIC,[3],> 32 µg/mL
same,MIC,[4],> 32 µg/mL
same,MIC,[5],> 32 µg/mL
same,"viability at 24 h, 25 µM",[6],> 98%
same,MIC,[7],> 32 µg/mL
same,MIC,[8],> 128 µg/mL
same,MIC,[9],16 µg/mL
same,MIC,[10],> 32 µg/mL
same,MIC,[11],> 32 µg/mL
same,MIC,[12],64 µg/mL
same,MIC,[13],> 32 µg/mL
same,MIC,[14],> 32 µg/mL
same,MIC,[15],> 32 µg/mL
same,MIC,[16],> 32 µg/mL
same,MIC,[17],> 32 µg/mL
same,MIC,[18],> 32 µg/mL
same,MIC,[19],> 128 µg/mL
same,MIC,[20],> 32 µg/mL
same,MIC,[21],> 32 µg/mL
same,MIC,[22],> 128 µg/mL
same,MIC,[23],> 32 µg/mL
same,MIC,[24],> 32 µg/mL
same,MIC,[25],> 32 µg/mL
CC1(C)S[C@@H]2[C@H](NC(=O)[C@H](N)c3ccc(O)cc3)C(=O)N2[C@H]1C(=O)O [AMOXICILLIN],MIC,[8],16 µg/mL
same,MIC,[9],1 µg/mL
same,MIC,[12],0.5 µg/mL
same,MIC,[14],> 128 µg/mL
same,MIC,[19],0.5 µg/mL
same,MIC,[22],128 µg/mL
Cc1nc2cc(C(=O)NCCCN(C)C)ccc2n1-c1ccc(-c2cccc(N)c2)cn1,MIC,[12],> 128 µg/mL
same,MIC,[22],> 128 µg/mL
CN[C@H](CC(C)C)C(=O)N[C@H]1C(=O)N[C@@H](CC(N)=O)C(=O)N[C@H]2C(=O)N[C@H]3C(=O)N[C@H](C(=O)N[C@H](C(=O)O)c4cc(O)cc(O)c4-c4cc3ccc4O)[C@H](O)c3ccc(c(Cl)c3)Oc3cc2cc(c3O[C@@H]2O[C@H](CO)[C@@H](O)[C@H](O)[C@H]2O[C@H]2C[C@](C)(N)[C@H](O)[C@H](C)O2)Oc2ccc(cc2Cl)[C@H]1O [VANCOMYCIN],MIC,[8],> 128 µg/mL
same,MIC,[12],> 128 µg/mL
same,MIC,[19],1 µg/mL
